This note sets out measurements from ChEMBL document CHEMBL4219179, “Small-molecules that bind to the ubiquitin-binding motif of REV1 inhibit REV1 interaction with K164-monoubiquitinated PCNA and suppress DNA damage tolerance” (Bioorg Med Chem, 2018).

Molecules are shown by their SMILES. Activity calls are given as the source filed them. The rule behind the calls is not given here.

A short description of series [1]: Inhibition of biotin/Avi-tagged UbPCNA binding to recombinant human N-terminal His-tagged REV1 deletion mutant BRCT/UBM1/UBM2 domain expressed in Escherichia coli BL21(DE3) measured after 1 hr by AlphaScreen assay. Summed up: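 AlphaScreen with 200 nM biotin-AviTag-Ub-PCNA (enzymatically K164-ubiquitinated) and 40 nM N-His REV1 in PBS pH 7.4, 0.1% BSA, 0.05% Tween-20, with serial compound dilutions. Ni-chelate acceptor beads added, streptavidin donor beads after 1 h, read 1 h later; dose-response fitted on final concentrations.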

For series [2], the target named is T1, DNA repair protein REV1 (Homo sapiens) (UniProt Q9UBZ9).
T1 sequence (whole entry): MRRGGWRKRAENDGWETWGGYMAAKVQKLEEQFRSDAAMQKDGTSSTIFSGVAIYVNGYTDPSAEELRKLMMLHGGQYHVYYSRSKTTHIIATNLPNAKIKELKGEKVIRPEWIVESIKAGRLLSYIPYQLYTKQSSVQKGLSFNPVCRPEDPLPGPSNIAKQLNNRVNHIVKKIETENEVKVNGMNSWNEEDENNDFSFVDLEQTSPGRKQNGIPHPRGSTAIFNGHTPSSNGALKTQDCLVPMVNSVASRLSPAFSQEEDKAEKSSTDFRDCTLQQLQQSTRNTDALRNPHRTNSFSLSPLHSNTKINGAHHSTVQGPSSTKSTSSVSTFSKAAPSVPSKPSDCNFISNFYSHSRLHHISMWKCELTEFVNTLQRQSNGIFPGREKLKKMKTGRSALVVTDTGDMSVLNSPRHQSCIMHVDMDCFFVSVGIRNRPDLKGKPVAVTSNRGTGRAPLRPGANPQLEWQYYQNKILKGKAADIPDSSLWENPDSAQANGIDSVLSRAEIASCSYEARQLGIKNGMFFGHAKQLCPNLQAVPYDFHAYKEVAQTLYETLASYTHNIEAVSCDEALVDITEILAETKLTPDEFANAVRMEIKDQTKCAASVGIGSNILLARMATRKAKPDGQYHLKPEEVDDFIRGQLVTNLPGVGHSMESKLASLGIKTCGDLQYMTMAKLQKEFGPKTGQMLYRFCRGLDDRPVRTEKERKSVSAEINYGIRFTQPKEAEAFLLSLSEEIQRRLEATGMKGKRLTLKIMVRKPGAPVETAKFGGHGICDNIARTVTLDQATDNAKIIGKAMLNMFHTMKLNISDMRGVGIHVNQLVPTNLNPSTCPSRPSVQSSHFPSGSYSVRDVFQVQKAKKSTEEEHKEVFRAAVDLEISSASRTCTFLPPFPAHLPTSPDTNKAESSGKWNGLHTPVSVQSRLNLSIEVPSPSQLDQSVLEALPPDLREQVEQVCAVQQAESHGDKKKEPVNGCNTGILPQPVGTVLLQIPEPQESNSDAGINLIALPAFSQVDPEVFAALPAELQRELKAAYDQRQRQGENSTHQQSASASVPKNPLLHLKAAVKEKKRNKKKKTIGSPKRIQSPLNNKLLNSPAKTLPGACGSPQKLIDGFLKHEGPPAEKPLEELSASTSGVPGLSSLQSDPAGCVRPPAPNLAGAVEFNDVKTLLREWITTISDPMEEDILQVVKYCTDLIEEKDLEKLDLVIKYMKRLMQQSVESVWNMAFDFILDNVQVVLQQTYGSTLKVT
The series can be described thus: Binding affinity to recombinant human REV1 UBM1/UBM2 domain (137 residues) expressed in Escherichia coli BL21(DE3) assessed as increase in NOE peaks at 200 uM by STD NMR spectral analysis. In short, it runs like this: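 STD NMR at 280 K with 10 µM protein and 200 µM compound. Saturation by a train of 30 ms Gaussian pulses for 4 s, on resonance at 0 ppm and off resonance at -40 ppm; 256 on/off FIDs recorded. REV1 UBM1-UBM2 expressed as for REV1 (His-tagged, Ni-NTA), tag removed by […].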

Series [3] is described as follows: Solubility of the compound in sodium phosphate buffer at pH 7. Format: physicochemical.
Series [4] addresses T1, DNA repair protein REV1 (Homo sapiens). The series can be described thus: Inhibition of UbPCNA binding to EGFP-tagged REV1 (unknown origin) expressed in human U2OS cells assessed as reduction in cisplatin-induced recruitment of EGFP-REV1 to PCNA foci on chromatin at 150 uM treated after 3.5 hrs cisplatin exposure and measured 6 hrs after post dose by immunostaining based confocal microscopic analysis. Format: cell-based. In short, it runs like this:
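U2OS cells transfected with pEGFP-REV1. Two days later, 33 µM cisplatin for 3.5 h, then released into DMSO or 150 µM compound for 6 h. CSK/Triton pre-extraction, PFA fixation, methanol, PCNA (PC10) immunostain, confocal imaging. Pearson coefficient of PCNA vs REV1 per DAPI-defined nucleus; n=32–37 cells, two-tailed t-test.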

For series [5] the target is unchanged. The series is described as follows: Inhibition of REV1 in human HeLa cells assessed as reduction in 2.5 J/m2 UV light-induced cyclopyrimidine dimer removal at 150 uM by epi-fluorescence microscopic analysis. The series is classed as cell-based. Summed up: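 HeLa cells on coverslips given 0 or 2.5 J/m² UVC (254 nm), then DMSO or 150 µM compound. Fixed at time points up to 24 h, denatured in 2 M HCl and stained with anti-CPD (TDM-2). Epifluorescence mean green intensity per DAPI-defined nucleus; two-tailed t-test.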

Series [6] has the same target. The series is described as follows: Inhibition of REV1 in human WTK1 cells assessed as suppression of 0 to 128 J/m2 UV light-induced HPRT gene mutation by measuring reduction in number of resistant clones at 150 uM dosed Immediately following UVC treatment and measured after 21 hrs. Summed up: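 WTK-1 cells cleansed (CHAT, then THC) and conditioned in horse serum; 2×10^6 cells given UVC 0–128 J/m², then DMSO or 150 µM compound for 21 h. Survival plated at 1.6 cells/well (PE0, PE6). After 5 days' expression, 5,000 cells/well in 0.5 µg/mL 6-thioguanine; colonies scored after 11–12 days; mutation frequency normalized to plating efficiency.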

Series [7] concerns U2OS. The series is described as follows: Cytotoxicity against human U2OS cells assessed as reduction in colony formation at 75 uM incubated for 24 hrs followed by culture medium replacement with fresh medium and measured after 7 days by crystal violet staining based assay relative to control. Format: cell-based. Summed up:
(§1)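 U2OS cells, 300 per well, settled overnight, then given cisplatin or 4-hydroxycyclophosphamide at the stated final level. After 24 h, compound or DMSO added; medium replaced after another 24 h and cells grown 7 days. Formaldehyde fixation, 0.5% crystal violet staining, colonies of more than ~40 cells counted; triplicates, survival set to 1 for vehicle (saline for cisplatin, DMSO for 4-HC).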

Series [8] concerns the target T1, DNA repair protein REV1 (Homo sapiens). The series can be described thus: Inhibition of REV1 in human U2OS cells assessed as potentiation of cisplatin-induced cytotoxicity by measuring reduction in colony formation at 75 uM incubated for 24 hrs after 24 hrs cisplatin exposure followed by culture medium replacement with fresh medium and measured after 7 days by crystal violet staining based assay relative to control. Format: cell-based. Summed up:
as §1

Series [9] has the same target. The series is described as follows: Inhibition of REV1 in human U2OS cells assessed as potentiation of 4-hydroxycyclophosphamide-induced cytotoxicity by measuring reduction in colony formation at 75 uM incubated for 24 hrs after 24 hrs 4-hydroxycyclophosphamide-exposure followed by culture medium replacement with fresh medium and measured after 7 days by crystal violet staining based assay relative to control. Format: cell-based. In short, it runs like this: as §1

Series [10] shares this target. The series can be described thus: Binding affinity to recombinant human REV1 UBM2 domain assessed as chemical shift changes by [1H,15N]-HSQC NMR spectral analysis. Summed up:
(§2)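 15N-labeled REV1 UBM2 in 20 mM sodium phosphate pH 7.0, 100 mM NaCl, titrated at protein:compound ratios 1:2, 1:4, 1:6, 1:8 and 1:10. 1H and 15N shifts of displaced peaks tracked at each point; weighted average shift δav(NH) = [(δH² + (δN/5)²)/2]^1/2 per backbone amide.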

For series [11] the target is unchanged. The series is described as follows: Binding affinity to recombinant human REV1 UBM2 domain assessed as chemical shift perturbations on alpha-helix at REV1 UBM2 to compound molar ratio of 1:10 by [1H,15N]-HSQC NMR spectral analysis. Summed up:
as §2

In series [12] the test system is U2OS. The series can be described thus: Cytotoxicity against human U2OS cells expressing EGFP-tagged REV1 (unknown origin) at 150 uM. Format: cell-based.

The IC50 is the concentration at which inhibition is half-maximal. With `O=C1CN(C(=O)CCc2cc(I)c(Oc3ccc(O)cc3)c(I)c2)CCN1`, the IC50 in series [1] is 3.4 µM. Moreover, in series [2], the outcome was Active. Also, in series [3], the solubility result is on record as “Insoluble”. The inhibition result in series [4], in series [5] and in series [6] was “Active” throughout. The “fold change (FC)” value in series [7] amounted to 2; in series [8], 10; in series [9] it was 10.
With `Cl.O=C(CCc1cc(I)c(Oc2ccc(O)cc2)c(I)c1)N1CCNCC1`, in series [1], the half-maximal inhibitory concentration (IC50) was found to be 9.7 µM. Further, the outcome in series [2] and in series [11] was Active. Further, in series [3], the solubility entry was “Soluble”. For the same compound, the Activity result in series [10] is “Dose-dependent effect”; in series [12], “Toxic”.
